Assays:
[1] = biological target: T1, Serine/threonine-protein kinase NLK (Homo sapiens) (UniProt Q9UBE8); experiment: Inhibition of NLK at 1 uM
T1 sequence (whole entry): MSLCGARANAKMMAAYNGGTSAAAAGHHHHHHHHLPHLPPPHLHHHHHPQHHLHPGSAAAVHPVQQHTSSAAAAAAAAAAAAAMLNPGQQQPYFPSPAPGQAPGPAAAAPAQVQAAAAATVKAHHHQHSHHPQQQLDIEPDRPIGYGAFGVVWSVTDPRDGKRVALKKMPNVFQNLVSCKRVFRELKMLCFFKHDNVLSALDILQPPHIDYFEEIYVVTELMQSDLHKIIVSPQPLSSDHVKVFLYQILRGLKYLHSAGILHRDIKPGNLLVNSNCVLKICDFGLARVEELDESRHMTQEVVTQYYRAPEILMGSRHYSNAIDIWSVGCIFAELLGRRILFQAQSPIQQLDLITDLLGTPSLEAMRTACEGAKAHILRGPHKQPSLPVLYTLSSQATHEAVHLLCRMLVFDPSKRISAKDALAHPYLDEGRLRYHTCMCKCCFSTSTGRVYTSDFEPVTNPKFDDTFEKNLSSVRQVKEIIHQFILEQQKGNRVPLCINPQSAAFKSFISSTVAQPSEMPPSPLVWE

[2] = biological target: Myosin light chain kinase, smooth muscle (Homo sapiens) (UniProt Q15746); experiment: Inhibition of MLCK at 1 uM
[3] = biological target: T2, Serine/threonine-protein kinase Nek9 (Homo sapiens) (UniProt Q8TD19); experiment: Inhibition of NEK9 at 1 uM
T2 sequence (whole entry): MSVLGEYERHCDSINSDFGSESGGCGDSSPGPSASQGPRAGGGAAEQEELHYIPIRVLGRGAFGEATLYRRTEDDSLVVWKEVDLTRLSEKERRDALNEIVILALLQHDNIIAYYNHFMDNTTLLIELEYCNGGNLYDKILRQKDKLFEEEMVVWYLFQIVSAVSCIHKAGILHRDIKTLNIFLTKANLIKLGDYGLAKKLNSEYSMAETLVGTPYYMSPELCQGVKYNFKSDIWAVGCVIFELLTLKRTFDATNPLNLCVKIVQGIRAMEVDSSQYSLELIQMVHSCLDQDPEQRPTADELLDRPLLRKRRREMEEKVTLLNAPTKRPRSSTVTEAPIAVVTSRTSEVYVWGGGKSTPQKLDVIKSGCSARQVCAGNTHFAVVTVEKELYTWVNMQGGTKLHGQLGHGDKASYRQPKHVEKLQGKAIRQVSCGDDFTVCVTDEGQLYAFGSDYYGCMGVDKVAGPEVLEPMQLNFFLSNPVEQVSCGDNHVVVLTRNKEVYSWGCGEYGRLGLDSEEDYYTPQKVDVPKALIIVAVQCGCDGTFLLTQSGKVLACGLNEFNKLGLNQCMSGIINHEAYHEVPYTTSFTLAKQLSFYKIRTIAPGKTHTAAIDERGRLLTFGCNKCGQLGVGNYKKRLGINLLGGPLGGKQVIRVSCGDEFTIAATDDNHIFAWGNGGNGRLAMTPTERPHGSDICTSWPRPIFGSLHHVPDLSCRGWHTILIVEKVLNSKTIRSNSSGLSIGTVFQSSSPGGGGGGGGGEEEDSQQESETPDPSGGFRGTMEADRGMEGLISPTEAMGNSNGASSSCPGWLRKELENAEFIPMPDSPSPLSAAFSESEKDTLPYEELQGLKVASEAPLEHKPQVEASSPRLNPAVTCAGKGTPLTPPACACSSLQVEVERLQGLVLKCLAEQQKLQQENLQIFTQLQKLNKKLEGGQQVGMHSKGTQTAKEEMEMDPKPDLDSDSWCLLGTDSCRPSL

[4] = biological target: T3, Serine/threonine-protein kinase 3 (Homo sapiens) (UniProt Q13188); experiment: Inhibition of MST2 at 1 uM
T3 sequence (whole entry): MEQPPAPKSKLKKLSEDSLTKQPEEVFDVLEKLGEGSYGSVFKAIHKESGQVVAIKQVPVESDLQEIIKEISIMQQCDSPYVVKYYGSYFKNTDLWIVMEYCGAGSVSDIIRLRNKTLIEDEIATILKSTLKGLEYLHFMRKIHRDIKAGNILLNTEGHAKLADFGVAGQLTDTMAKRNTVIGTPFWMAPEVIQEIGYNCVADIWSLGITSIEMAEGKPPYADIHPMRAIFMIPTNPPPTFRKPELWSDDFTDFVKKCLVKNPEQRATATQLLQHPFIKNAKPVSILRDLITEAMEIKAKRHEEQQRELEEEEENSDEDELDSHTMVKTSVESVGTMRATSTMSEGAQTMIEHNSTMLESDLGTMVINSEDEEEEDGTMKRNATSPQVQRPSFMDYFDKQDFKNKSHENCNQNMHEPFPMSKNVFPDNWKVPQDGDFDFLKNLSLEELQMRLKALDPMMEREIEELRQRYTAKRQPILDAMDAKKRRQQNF

[5] = biological target: Serine/threonine-protein kinase SIK3 (Homo sapiens) (UniProt Q9Y2K2); experiment: Inhibition of QSK at 1 uM
[6] = biological target: Phosphatidylinositol 4-phosphate 5-kinase type-1 alpha (Homo sapiens) (UniProt Q99755); experiment: Inhibition of PIP5K1A at 1 uM
[7] = biological target: Insulin receptor (Homo sapiens) (UniProt P06213); experiment: Inhibition of INSR at 1 uM
Outline: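 Single-concentration screen on the Ambit KINOMEscan platform, run against a panel of 250–400 kinases. Per-kinase inhibition was also summarized as S(90), the fraction of kinases inhibited by more than 90%.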

[8] = biological target: T4, Serine/threonine-protein kinase 4 (Homo sapiens) (UniProt Q13043); experiment: Inhibition of MST1 at 1 uM
T4 sequence (whole entry): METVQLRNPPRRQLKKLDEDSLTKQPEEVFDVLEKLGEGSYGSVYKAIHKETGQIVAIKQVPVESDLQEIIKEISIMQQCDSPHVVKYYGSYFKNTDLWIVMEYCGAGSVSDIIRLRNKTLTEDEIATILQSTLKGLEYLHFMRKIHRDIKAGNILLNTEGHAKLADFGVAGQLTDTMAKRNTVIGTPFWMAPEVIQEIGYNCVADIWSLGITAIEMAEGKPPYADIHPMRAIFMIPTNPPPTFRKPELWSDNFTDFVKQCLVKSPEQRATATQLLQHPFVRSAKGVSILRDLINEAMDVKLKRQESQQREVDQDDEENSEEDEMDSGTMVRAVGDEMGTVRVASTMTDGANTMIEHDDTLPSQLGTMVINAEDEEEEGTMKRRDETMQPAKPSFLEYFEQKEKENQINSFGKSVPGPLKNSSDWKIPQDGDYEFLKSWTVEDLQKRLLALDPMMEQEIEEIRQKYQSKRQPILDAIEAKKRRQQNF

Sequence of Serine/threonine-protein kinase SIK3 (Homo sapiens) (Q9Y2K2 whole entry, looked up): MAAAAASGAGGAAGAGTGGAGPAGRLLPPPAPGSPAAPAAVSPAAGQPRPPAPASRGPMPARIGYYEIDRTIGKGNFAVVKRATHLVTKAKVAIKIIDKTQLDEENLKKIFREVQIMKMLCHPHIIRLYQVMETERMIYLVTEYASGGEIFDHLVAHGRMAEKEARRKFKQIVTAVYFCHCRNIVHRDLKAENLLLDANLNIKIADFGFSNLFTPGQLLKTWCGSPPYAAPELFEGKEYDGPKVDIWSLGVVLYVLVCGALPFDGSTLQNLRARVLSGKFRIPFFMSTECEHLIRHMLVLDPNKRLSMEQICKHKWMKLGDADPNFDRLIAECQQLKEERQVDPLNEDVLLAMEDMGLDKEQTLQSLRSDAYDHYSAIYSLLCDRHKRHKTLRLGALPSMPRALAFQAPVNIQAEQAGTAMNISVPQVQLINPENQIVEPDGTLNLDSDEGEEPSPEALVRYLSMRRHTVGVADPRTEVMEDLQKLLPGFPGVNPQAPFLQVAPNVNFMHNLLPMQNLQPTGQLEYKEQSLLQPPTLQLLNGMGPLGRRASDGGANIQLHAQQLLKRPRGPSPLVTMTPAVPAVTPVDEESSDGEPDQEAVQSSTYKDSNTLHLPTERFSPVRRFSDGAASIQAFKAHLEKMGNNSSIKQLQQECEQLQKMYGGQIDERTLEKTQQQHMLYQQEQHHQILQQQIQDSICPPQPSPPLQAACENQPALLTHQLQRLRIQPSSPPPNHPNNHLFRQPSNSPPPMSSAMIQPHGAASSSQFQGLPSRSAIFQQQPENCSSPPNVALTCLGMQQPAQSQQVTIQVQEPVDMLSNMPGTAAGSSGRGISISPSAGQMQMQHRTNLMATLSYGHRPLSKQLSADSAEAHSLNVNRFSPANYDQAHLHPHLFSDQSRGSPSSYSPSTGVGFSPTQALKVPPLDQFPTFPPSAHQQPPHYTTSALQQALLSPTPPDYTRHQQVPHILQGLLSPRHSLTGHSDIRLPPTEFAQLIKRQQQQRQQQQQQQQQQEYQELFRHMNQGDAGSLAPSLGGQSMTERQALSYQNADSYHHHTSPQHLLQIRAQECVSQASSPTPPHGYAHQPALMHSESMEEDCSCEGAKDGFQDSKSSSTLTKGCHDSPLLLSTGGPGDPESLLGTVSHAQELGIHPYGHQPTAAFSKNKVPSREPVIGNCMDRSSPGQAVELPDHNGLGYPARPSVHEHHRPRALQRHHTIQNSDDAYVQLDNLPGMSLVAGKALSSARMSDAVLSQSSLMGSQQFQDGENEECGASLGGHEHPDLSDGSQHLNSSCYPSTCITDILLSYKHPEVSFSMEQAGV
Sequence of Phosphatidylinositol 4-phosphate 5-kinase type-1 alpha (Homo sapiens) (Q99755 whole entry): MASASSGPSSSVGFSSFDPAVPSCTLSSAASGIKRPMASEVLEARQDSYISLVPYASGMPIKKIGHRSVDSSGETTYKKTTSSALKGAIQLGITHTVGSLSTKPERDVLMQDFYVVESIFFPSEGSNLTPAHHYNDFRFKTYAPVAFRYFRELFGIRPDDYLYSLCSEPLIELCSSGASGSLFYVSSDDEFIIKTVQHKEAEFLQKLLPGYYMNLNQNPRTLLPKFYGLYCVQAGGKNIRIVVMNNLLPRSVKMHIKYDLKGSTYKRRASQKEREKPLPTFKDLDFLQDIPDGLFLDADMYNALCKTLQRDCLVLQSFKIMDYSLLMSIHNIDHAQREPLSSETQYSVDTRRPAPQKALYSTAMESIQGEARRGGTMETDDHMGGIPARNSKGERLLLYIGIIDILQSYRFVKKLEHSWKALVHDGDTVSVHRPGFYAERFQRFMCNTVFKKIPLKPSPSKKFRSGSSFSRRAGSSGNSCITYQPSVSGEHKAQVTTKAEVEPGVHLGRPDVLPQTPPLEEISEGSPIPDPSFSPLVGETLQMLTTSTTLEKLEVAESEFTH
Sequence of Myosin light chain kinase, smooth muscle (Homo sapiens) (Q15746 whole entry): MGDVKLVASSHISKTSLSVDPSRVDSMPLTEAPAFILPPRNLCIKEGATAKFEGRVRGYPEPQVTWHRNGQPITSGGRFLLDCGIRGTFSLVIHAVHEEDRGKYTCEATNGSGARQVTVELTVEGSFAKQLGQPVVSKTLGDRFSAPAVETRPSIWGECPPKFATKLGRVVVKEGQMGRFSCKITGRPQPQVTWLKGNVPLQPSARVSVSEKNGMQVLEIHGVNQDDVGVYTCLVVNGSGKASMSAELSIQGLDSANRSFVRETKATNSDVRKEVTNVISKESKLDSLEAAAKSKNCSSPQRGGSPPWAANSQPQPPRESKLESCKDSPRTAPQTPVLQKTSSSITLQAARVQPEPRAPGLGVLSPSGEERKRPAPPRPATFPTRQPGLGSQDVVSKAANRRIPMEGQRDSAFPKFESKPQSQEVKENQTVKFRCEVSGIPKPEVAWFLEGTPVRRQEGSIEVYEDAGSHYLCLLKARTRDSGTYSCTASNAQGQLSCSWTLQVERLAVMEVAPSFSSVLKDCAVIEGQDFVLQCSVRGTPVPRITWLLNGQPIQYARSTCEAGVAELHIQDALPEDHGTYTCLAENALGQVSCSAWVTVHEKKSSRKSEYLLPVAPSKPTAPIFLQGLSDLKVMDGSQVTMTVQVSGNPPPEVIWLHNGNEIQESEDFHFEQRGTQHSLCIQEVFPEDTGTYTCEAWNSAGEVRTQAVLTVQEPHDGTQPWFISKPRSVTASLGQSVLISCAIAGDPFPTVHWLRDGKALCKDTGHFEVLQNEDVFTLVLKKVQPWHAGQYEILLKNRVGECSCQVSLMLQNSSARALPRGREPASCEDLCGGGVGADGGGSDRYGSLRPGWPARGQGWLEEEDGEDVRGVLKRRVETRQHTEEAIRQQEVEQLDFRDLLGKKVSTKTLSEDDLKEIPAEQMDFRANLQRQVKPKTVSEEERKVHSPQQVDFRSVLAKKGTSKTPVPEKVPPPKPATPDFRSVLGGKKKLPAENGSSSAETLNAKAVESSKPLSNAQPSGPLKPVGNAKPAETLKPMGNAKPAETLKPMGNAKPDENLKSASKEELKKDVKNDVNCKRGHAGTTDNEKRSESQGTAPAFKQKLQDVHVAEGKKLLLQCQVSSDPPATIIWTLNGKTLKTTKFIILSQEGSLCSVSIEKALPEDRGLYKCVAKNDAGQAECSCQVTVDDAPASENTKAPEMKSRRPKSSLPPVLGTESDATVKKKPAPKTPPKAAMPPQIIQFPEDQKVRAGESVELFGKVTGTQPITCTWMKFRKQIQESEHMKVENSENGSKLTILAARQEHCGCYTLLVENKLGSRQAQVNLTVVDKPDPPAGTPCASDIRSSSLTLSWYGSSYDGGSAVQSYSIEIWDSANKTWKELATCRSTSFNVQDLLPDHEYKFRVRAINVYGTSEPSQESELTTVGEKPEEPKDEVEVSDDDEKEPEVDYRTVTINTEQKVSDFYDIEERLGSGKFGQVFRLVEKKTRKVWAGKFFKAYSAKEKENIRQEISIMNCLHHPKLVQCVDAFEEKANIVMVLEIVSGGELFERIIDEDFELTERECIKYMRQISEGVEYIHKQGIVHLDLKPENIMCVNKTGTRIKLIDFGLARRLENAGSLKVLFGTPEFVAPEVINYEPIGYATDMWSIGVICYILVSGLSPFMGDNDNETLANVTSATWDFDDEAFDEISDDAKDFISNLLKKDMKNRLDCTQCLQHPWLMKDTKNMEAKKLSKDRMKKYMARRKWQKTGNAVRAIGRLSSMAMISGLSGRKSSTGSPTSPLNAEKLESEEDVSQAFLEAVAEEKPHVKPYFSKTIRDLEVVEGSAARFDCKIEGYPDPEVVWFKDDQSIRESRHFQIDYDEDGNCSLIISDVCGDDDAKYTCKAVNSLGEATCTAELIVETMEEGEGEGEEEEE

SMILES: CN1CCN(c2ccc(-c3cnc4c(c3)N(Cc3cc(F)ccc3F)CCN4)cn2)CC1
- inhibition [1]: < 50%
- inhibition [2]: < 50%
- inhibition [3]: < 50%
- inhibition [4]: < 50%
- inhibition [5]: < 50%
- inhibition [6]: < 50%
- inhibition [7]: < 50%
- inhibition [8]: < 50%

SMILES: CC(=O)N1CCN(c2cc(-c3cnc4c(c3)N(Cc3cc(Cl)ccc3C(F)(F)F)CCN4)ccn2)CC1
- inhibition [1]: < 50%
- inhibition [2]: < 50%
- inhibition [3]: < 50%
- inhibition [4]: 88%
- inhibition [5]: < 50%
- inhibition [6]: < 50%
- inhibition [7]: < 50%
- inhibition [8]: < 50%

SMILES: CN1CCN(c2ccc(-c3cnc4c(c3)N(Cc3c(F)ccc(F)c3Cl)CCN4)cn2)CC1
- inhibition [1]: < 50%
- inhibition [2]: < 50%
- inhibition [3]: < 50%
- inhibition [4]: < 50%
- inhibition [5]: < 50%
- inhibition [6]: < 50%
- inhibition [7]: < 50%
- inhibition [8]: < 50%

SMILES: FC(F)(F)c1ccc(Cl)cc1CN1CCNc2ncc(-c3ccnc(N4CCNCC4)c3)cc21
- inhibition [1]: < 50%
- inhibition [2]: < 50%
- inhibition [3]: < 50%
- inhibition [4]: 97%
- inhibition [5]: < 50%
- inhibition [6]: < 50%
- inhibition [7]: < 50%
- inhibition [8]: 73%

SMILES: CN1CCN(c2ccc(-c3cnc4c(c3)N(Cc3cc(Cl)ccc3Cl)CCN4)cn2)CC1
- inhibition [1]: < 50%
- inhibition [2]: < 50%
- inhibition [3]: < 50%
- inhibition [4]: < 50%
- inhibition [5]: < 50%
- inhibition [6]: < 50%
- inhibition [7]: < 50%
- inhibition [8]: < 50%

SMILES: O=C(c1ccc(-c2cnc3c(c2)N(Cc2cc(Cl)ccc2C(F)(F)F)CCN3)cc1)N1CCC(N2CCCC2)CC1
- inhibition [1]: < 50%
- inhibition [3]: < 50%
- inhibition [6]: < 50%
- inhibition [7]: < 50%

SMILES: O=C(O)c1ccc(-c2cnc3c(c2)N(Cc2cc(Cl)ccc2C(F)(F)F)CCN3)cc1
- inhibition [1]: < 50%
- inhibition [3]: < 50%
- inhibition [6]: < 50%
- inhibition [7]: < 50%

SMILES: CN1CCN(c2ccc(-c3cnc4c(c3)N(Cc3cc(Cl)ccc3C(F)(F)F)CCN4)cn2)CC1
- inhibition [1]: < 50%
- inhibition [2]: < 50%
- inhibition [3]: < 50%
- inhibition [4]: < 50%
- inhibition [5]: < 50%
- inhibition [6]: < 50%
- inhibition [7]: < 50%
- inhibition [8]: < 50%

SMILES: O=C(c1ccc(-c2cnc3c(c2)N(Cc2cc(Cl)ccc2C(F)(F)F)CCN3)cc1)N1CCCCC1
- inhibition [1]: < 50%
- inhibition [3]: < 50%
- inhibition [6]: < 50%
- inhibition [7]: < 50%

SMILES: COC1CCN(C(=O)c2ccc(-c3cnc4c(c3)N(Cc3cc(Cl)ccc3C(F)(F)F)CCN4)cc2)CC1
- inhibition [1]: < 50%
- inhibition [3]: < 50%
- inhibition [6]: < 50%
- inhibition [7]: < 50%

Source: ChEMBL document CHEMBL1165965, “Synthesis and structure-activity relationships of 1,2,3,4-tetrahydropyrido[2,3-b]pyrazines as potent and selective inhibitors of the anaplastic lymphoma kinase” (Bioorg Med Chem, 2010)
